Laboratory results from article PMC12391519 (Scientific Reports, 2025).

Assays:
serum albumin = experiment: Free TEIC percentage; type: in vitro ADME, human; settings: patient serum, HPLC-UV
In short: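 Free percentage is free/total trough TEIC, both measured by HPLC-UV at 215 nm; free drug was taken after 30 kDa ultrafiltration of serum. Samples were drawn before dosing on days 3–4 (loading: five doses, median 13 mg/kg every 12 h) or from day 7 (maintenance: median 7.8 mg/kg once daily). Relation to albumin was assessed by Spearman rank correlation.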

albumin = settings: cited from earlier work
[1] = Adverse events during TEIC therapy; type: in vivo, human; settings: ROC analysis, n = 41
In short: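 Renal dysfunction was a serum creatinine rise of ≥0.3 mg/dL within 48 h, or ≥1.5-times baseline within seven days, of TEIC administration. Hepatic dysfunction was AST or ALT outside the normal limit of ≤30 IU/L (CTCAE v5.0). ROC analysis used measured free trough TEIC (ultrafiltration, HPLC-UV). The cutoff was the point where sensitivity and specificity, plotted against free concentration, gave the best result.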

[2] = cited from earlier work
[3] = Total serum TEIC trough concentration by HPLC in patients on TEIC therapy; type: in vivo, human
In short: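 Trough serum was drawn before dosing (days 3–4 of loading, day 7 onward of maintenance), centrifuged 1,800 g for 15 min at 25 °C and stored at –30 °C. It got primidone internal standard, acetonitrile deproteinisation and 0.1 M HCl/chloroform cleanup. HPLC-UV ran at 215 nm on a C18 column at 35 °C with a 10 mM phosphate pH 3.0/acetonitrile gradient at 1.0 mL/min. Calibrators were in commercial human serum; groups were compared by Mann–Whitney U.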

[4] = Free serum TEIC trough concentration by ultrafiltration followed by HPLC; type: in vivo, human
In short: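 Trough serum (1 mL) was ultrafiltered through a 30 kDa cutoff filter. The filtrate got primidone internal standard, acetonitrile deproteinisation and 0.1 M HCl/chloroform cleanup, then C18 HPLC-UV at 215 nm; calibrators were in ultrafiltered human serum. Response was […] CRP decrease plus ≥0.3 °C fever reduction for two consecutive days within 96 h. Adverse events were renal or hepatic dysfunction. Groups were compared by Mann–Whitney U.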

Free teicoplanin percentage, median (serum albumin; all samples, ultrafiltration 30 kDa, free/total): 6.3% | Free teicoplanin percentage, loading dose period, median (serum albumin; loading dose period, ultrafiltration): 6.2% | Free teicoplanin percentage, maintenance dose period, median (serum albumin; maintenance dose period, ultrafiltration): 6.3% | Trough total concentration, loading dose period, median ([3]; loading dose period (days 3–4, median dose 13 mg/kg every 12 h), serum, HPLC-UV): 24.3 µg/mL | Trough total concentration, maintenance dose period, median ([3]; maintenance dose period (day 7 onward, median dose 7.8 mg/kg once daily), serum, HPLC-UV): 26.2 µg/mL | Total serum TEIC concentration, patients without effective response, median ([3]; n = 7): 21.1 µg/mL | Total serum TEIC concentration, patients with effective response, median ([3]; n = 17): 24.8 µg/mL | Trough free concentration, loading dose period, median ([4]; loading dose period, ultrafiltration 30 kDa, HPLC-UV, median): 1.50 µg/mL | Trough free concentration, maintenance dose period, median ([4]; maintenance dose period, ultrafiltration 30 kDa, HPLC-UV, median): 1.65 µg/mL | Free serum TEIC concentration, patients without effective response, median ([4]; n = 7, median): 1.26 µg/mL | Free serum TEIC concentration, patients with effective response, median ([4]; n = 17, median): 1.50 µg/mL | Free serum TEIC concentration, single patient with efficacy ([4]; one of the 17 patients who showed efficacy, total serum TEIC < 15 µg/mL): 1.67 µg/mL | Free serum TEIC concentration, single patient with high total concentration ([4]; one patient, total serum TEIC > 40 μg/mL): 1.78 µg/mL
Substance: Teicoplanin
nKa (binding sites per albumin molecule × association constant) (albumin; analysis of Yano et al.): 1.78 (g/dL)^−1 | Protein-binding rate used by Byrne et al. (albumin): 90–95% | Protein-binding rate (albumin; in humans, serum albumin): ≥ 90% | Cutoff value of free serum TEIC concentration for occurrence of adverse events [1]: 2.07 µg/mL | Cutoff of mean free serum TEIC concentration associated with renal dysfunction ([2]; Sugiyama et al.): 4.2 µg/mL | Effective total serum TEIC trough concentrations in clinical settings [2]: 15 to 40 µg/mL | Effective total serum TEIC trough concentrations, complicated infections [2]: 20 to 40 µg/mL | Effective total serum TEIC trough concentrations, uncomplicated infections [2]: 15 to 30 µg/mL | TEIC concentration causing renal dysfunction [2]: > 60 µg/mL | Total serum TEIC concentration, patients with adverse events, median ([3]; n = 7): 36.1 µg/mL | Total serum TEIC concentration, patients without adverse events, median ([3]; n = 34): 30.1 µg/mL | Free serum TEIC concentration, single patient with adverse events ([4]; another patient, total serum TEIC < 40 μg/mL, adverse events noted): 6.31 µg/mL | Free serum TEIC concentration, patients with adverse events, median ([4]; n = 7, median): 2.60 µg/mL | Free serum TEIC concentration, patients without adverse events, median ([4]; n = 34, median): 1.35 µg/mL
